Tests used:
[1] = biological target: T1, Heat shock protein HSP90 (Homo sapiens, UniProt P07900+P08238); experiment: Concentration of test compound required for half-maximal inhibition of binding of Heat shock 90 KD protein by MCF-7 cell lysate assay; format: cell-based
In short: (§1)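 Lysate incubated ± compound 30 min at 4 °C, then with biotin-GM on streptavidin magnetic beads 1 h at 4 °C. Beads washed three times and boiled in SDS sample buffer. Bound Hsp90 detected by Western blot and band quantitation. IC50 taken as half-maximal inhibition of binding.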

[2] = biological target: T1, Heat shock protein HSP90; experiment: […] human epidermal growth factor 2 (Her-2) degradation in MCF-7 cells; format: cell-based; settings: mcf7
In short: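 MCF7 cells in DMEM with 10% FBS and 10 mM HEPES, treated at 65–70% confluence with compound (1000 nM down to 3 nM, half-log steps) for 16 h. Trypsinized cells stained with PE anti-Her-2 or PE isotype control (1 µg/mL, 15 min). Flow cytometry with 10,000 events; control-subtracted mean fluorescence versus DMSO cells. EC50 = 50% Her-2 degradation; n = 2.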

[3] = biological target: T1, Heat shock protein HSP90; experiment: (§2) Concentration required to inhibit Bis-ANS activity by recombinant heat shock protein 90 (rHSP90) conformational assay
In short: (§3)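 Compound at 100–0.3 µM or DMSO for 60 min at 37 °C, then bis-ANS (0.1 mM stock) for 30 min at 37 °C. Fluorescence read at ex 393/em 484 nm, minus a no-protein background. IC50 = 50% inhibition of bis-ANS signal versus DMSO; n = 2.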

[4] = biological target: T1, Heat shock protein HSP90; experiment: Concentration required to inhibit biotin-GM binding to recombinant heat shock protein 90(rHsp90); format: protein assay
In short: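 rHsp90 coated in PBS overnight at 4 °C. Compound at 100–0.3 µM or DMSO for 60 min at 37 °C. Then 10 µM biotinylated geldanamycin 60 min and 20 µg/mL streptavidin-phycoerythrin 60 min, both at 37 °C, with washes between. Fluorescence read at ex 485/em 580 nm, minus an uncoated-well background. % binding inhibition calculated versus DMSO.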

[5] = Ratio of inhibitory concentration of rHsp90 and cell lysate Hsp90
[6] = as §2; design: species or system Homo sapiens; in short: as §3
[7] = test system: MCF7; experiment: Inhibitory concentration of compound against MCF-7 cells by MTS assay; format: functional, cell-based; settings: Homo sapiens
In short: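 MCF7 cells seeded at 2000/well in DMEM with 10% FBS and left overnight to adhere; final culture volume 100 µL. Viability read with MTS/PMS (mixed 20:1, 20 µL per well) as A490 after 2-4 h, with cell-free medium plus MTS-PMS as background. % viable cells taken relative to untreated cells; IC50 is the concentration giving 50% viable cells; n = 2.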

[8] = biological target: T1, Heat shock protein HSP90; experiment: Concentration of test compound required for inhibition of binding of rHsp90 in MCF-7 cell lysate; format: cell-based; in short: as §1

SMILES	IC50 [1] [nM]	IC50 [2] [nM]	IC50 [3] [nM]	IC50 [4] [nM]	Ratio [5]	IC50 [6] [nM]	IC50 [7] [nM]	IC50 [8] [nM]
CO[C@H]1/C=C\C=C(/C)C(=O)NC2=CC(=O)C(c3cccs3)=C(C[C@@H](C)C[C@H](OC)[C@H](O)[C@@H](C)/C=C(\C)[C@@H]1OC(N)=O)C2=O	55	250	1700	1700	31	–	–	–
CO[C@H]1/C=C\C=C(/C)C(=O)NC2=CC(=O)C(c3ccccc3)=C(C[C@@H](C)C[C@H](OC)[C@H](O)[C@@H](C)/C=C(\C)[C@@H]1OC(N)=O)C2=O	70	280	3000	3000	43	–	–	–
CCOC(=O)NC1=C2C[C@@H](C)C[C@H](OC)[C@H](O)[C@@H](C)/C=C(\C)[C@H](OC(N)=O)[C@@H](OC)/C=C\C=C(/C)C(=O)NC(=CC1=O)C2=O	–	260	3000	3000	–	–	–	–
C=CCNC1=C2C[C@@H](C)C[C@H](OC)[C@H](O)[C@@H](C)/C=C(\C)[C@H](OC(N)=O)[C@@H](OC)/C=C/C=C(\C)C(=O)NC(=CC1=O)C2=O	–	–	–	–	40	700	–	–
CO[C@H]1/C=C\C=C(/C)C(=O)NC2=CC(=O)C(NC(=O)OCc3ccc(OC(C)=O)cc3)=C(C[C@@H](C)C[C@H](OC)[C@H](O)[C@@H](C)/C=C(\C)[C@@H]1OC(N)=O)C2=O	–	50	2500	1000	–	–	40	–
CO[C@H]1/C=C\C=C(/C)C(=O)NC2=CC(=O)C(NC(=O)OCC(C)C)=C(C[C@@H](C)C[C@H](OC)[C@H](O)[C@@H](C)/C=C(\C)[C@@H]1OC(N)=O)C2=O	–	120	4000	4000	1330	–	180	3
CCN(Cc1ccccc1)Cc1ccc(C(=O)NC2=C3C[C@@H](C)C[C@H](OC)[C@H](O)[C@@H](C)/C=C(\C)[C@H](OC(N)=O)[C@@H](OC)/C=C\C=C(/C)C(=O)NC(=CC2=O)C3=O)cc1	–	140	1000	1100	92	–	200	12
CO[C@H]1/C=C\C=C(/C)C(=O)NC2=CC(=O)C(NC(=O)c3ccc(CN4CCN(c5ccc(Cl)cc5)CC4)cc3)=C(C[C@@H](C)C[C@H](OC)[C@H](O)[C@@H](C)/C=C(\C)[C@@H]1OC(N)=O)C2=O	–	250	1000	1000	111	–	150	9
COc1ccccc1C(=O)NC1=C2C[C@@H](C)C[C@H](OC)[C@H](O)[C@@H](C)/C=C(\C)[C@H](OC(N)=O)[C@@H](OC)/C=C\C=C(/C)C(=O)NC(=CC1=O)C2=O	–	180	1000	1100	–	–	–	–
CO[C@H]1/C=C\C=C(/C)C(=O)NC2=CC(=O)C(NC(=O)c3cccs3)=C(C[C@@H](C)C[C@H](OC)[C@H](O)[C@@H](C)/C=C(\C)[C@@H]1OC(N)=O)C2=O	40	400	3000	2000	75	–	–	–
CO[C@H]1/C=C\C=C(/C)C(=O)NC2=CC(=O)C(NC(=O)c3ccco3)=C(C[C@@H](C)C[C@H](OC)[C@H](O)[C@@H](C)/C=C(\C)[C@@H]1OC(N)=O)C2=O	–	500	4000	4000	–	–	–	–
CO[C@H]1/C=C\C=C(/C)C(=O)NC2=CC(=O)C(NC(=O)c3ccc(CCl)cc3)=C(C[C@@H](C)C[C@H](OC)[C@H](O)[C@@H](C)/C=C(\C)[C@@H]1OC(N)=O)C2=O	–	550	2000	4000	–	–	–	–
C=CCNC(=O)NC1=C2C[C@@H](C)C[C@H](OC)[C@H](O)[C@@H](C)/C=C(\C)[C@H](OC(N)=O)[C@@H](OC)/C=C\C=C(/C)C(=O)NC(=CC1=O)C2=O	–	> 10000	–	35000	–	–	–	–
CO[C@H]1/C=C\C=C(/C)C(=O)NC2=CC(=O)C(NC(=O)C(C)=O)=C(C[C@@H](C)C[C@H](OC)[C@H](O)[C@@H](C)/C=C(\C)[C@@H]1OC(N)=O)C2=O	–	1700	20000	15000	–	–	–	–
CCCN(CCC)Cc1ccc(C(=O)NC2=C3C[C@@H](C)C[C@H](OC)[C@H](O)[C@@H](C)/C=C(\C)[C@H](OC(N)=O)[C@@H](OC)/C=C\C=C(/C)C(=O)NC(=CC2=O)C3=O)cc1	–	500	1200	3000	–	–	500	–
CO[C@H]1/C=C\C=C(/C)C(=O)NC2=CC(=O)C(NC(=O)OCCCCN3CCOCC3)=C(C[C@@H](C)C[C@H](OC)[C@H](O)[C@@H](C)/C=C(\C)[C@@H]1OC(N)=O)C2=O	10	500	1000	1000	100	–	–	–
CO[C@H]1/C=C\C=C(/C)C(=O)NC2=CC(=O)C(NC(=O)c3ccc(CN4CCc5ccccc5C4)cc3)=C(C[C@@H](C)C[C@H](OC)[C@H](O)[C@@H](C)/C=C(\C)[C@@H]1OC(N)=O)C2=O	–	200	1500	1000	–	–	–	–

Continued, in another order:

IC50 [1] [nM]	IC50 [2] [nM]	IC50 [3] [nM]	IC50 [4] [nM]	Ratio [5]	IC50 [6] [nM]	SMILES	IC50 [7] [nM]	IC50 [8] [nM]
–	200	3000	4000	–	–	CO[C@H]1/C=C\C=C(/C)C(=O)NC2=CC(=O)C(NC(=O)c3ccccc3)=C(C[C@@H](C)C[C@H](OC)[C@H](O)[C@@H](C)/C=C(\C)[C@@H]1OC(N)=O)C2=O	–	–
–	180	900	1300	–	–	COc1cccc(C(=O)NC2=C3C[C@@H](C)C[C@H](OC)[C@H](O)[C@@H](C)/C=C(\C)[C@H](OC(N)=O)[C@@H](OC)/C=C\C=C(/C)C(=O)NC(=CC2=O)C3=O)c1	–	–
–	200	1300	1000	–	–	CO[C@H]1/C=C\C=C(/C)C(=O)NC2=CC(=O)C(NC(=O)c3ccc(CN4CCN(c5ccc([N+](=O)[O-])cc5)CC4)cc3)=C(C[C@@H](C)C[C@H](OC)[C@H](O)[C@@H](C)/C=C(\C)[C@@H]1OC(N)=O)C2=O	–	–
120	800	8000	5000	67	–	CO[C@H]1/C=C\C=C(/C)C(=O)NC2=CC(=O)C(NC(=O)c3ccc(CN4CCN(C)CC4)cc3)=C(C[C@@H](C)C[C@H](OC)[C@H](O)[C@@H](C)/C=C(\C)[C@@H]1OC(N)=O)C2=O	–	–
–	1000	10000	–	–	–	CO[C@H]1/C=C\C=C(/C)C(=O)NC2=CC(=O)C(NC(=O)c3cccc(CCl)c3)=C(C[C@@H](C)C[C@H](OC)[C@H](O)[C@@H](C)/C=C(\C)[C@@H]1OC(N)=O)C2=O	–	–
–	1700	3000	17000	200	–	CO[C@H]1/C=C\C=C(/C)C(=O)NC2=CC(=O)C(NC(=O)c3ccc(CN(C)C)cc3)=C(C[C@@H](C)C[C@H](OC)[C@H](O)[C@@H](C)/C=C(\C)[C@@H]1OC(N)=O)C2=O	> 30000	15
–	250	1500	1500	–	–	CO[C@H]1/C=C\C=C(/C)C(=O)NC2=CC(=O)C(NC(=O)c3ccc(F)cc3)=C(C[C@@H](C)C[C@H](OC)[C@H](O)[C@@H](C)/C=C(\C)[C@@H]1OC(N)=O)C2=O	–	–
–	400	4000	5000	–	–	COc1ccc(C(=O)NC2=C3C[C@@H](C)C[C@H](OC)[C@H](O)[C@@H](C)/C=C(\C)[C@H](OC(N)=O)[C@@H](OC)/C=C\C=C(/C)C(=O)NC(=CC2=O)C3=O)cc1	–	–
–	600	5800	5500	–	–	CO[C@H]1/C=C\C=C(/C)C(=O)NC2=CC(=O)C(NC(=O)c3ccc(CN4CCN(C5CCCCC5)CC4)cc3)=C(C[C@@H](C)C[C@H](OC)[C@H](O)[C@@H](C)/C=C(\C)[C@@H]1OC(N)=O)C2=O	–	–
–	220	1500	3000	–	–	COc1ccc(N2CCN(Cc3ccc(C(=O)NC4=C5C[C@@H](C)C[C@H](OC)[C@H](O)[C@@H](C)/C=C(\C)[C@H](OC(N)=O)[C@@H](OC)/C=C\C=C(/C)C(=O)NC(=CC4=O)C5=O)cc3)CC2)cc1	–	–
–	> 10000	2100	2500	–	–	CO[C@H]1/C=C\C=C(/C)C(=O)NC2=CC(=O)C(NC(=O)c3ccc(CN4CCCCC4)cc3)=C(C[C@@H](C)C[C@H](OC)[C@H](O)[C@@H](C)/C=C(\C)[C@@H]1OC(N)=O)C2=O	–	–
–	300	2000	3500	–	–	CO[C@H]1/C=C\C=C(/C)C(=O)NC2=CC(=O)C(NC(=O)c3ccc([N+](=O)[O-])cc3)=C(C[C@@H](C)C[C@H](OC)[C@H](O)[C@@H](C)/C=C(\C)[C@@H]1OC(N)=O)C2=O	–	–

— ChEMBL document CHEMBL1149179, “Synthesis and biological evaluation of a new class of geldanamycin derivatives as potent inhibitors of Hsp90” (J Med Chem, 2004)
